The target of assay [1] is Toll-like receptor 3 (Homo sapiens) (UniProt O15455). As to the kind of experiment: Inhibition of human TLR3 expressed in HEK293 cells assessed as reduction in poly(I:C)-induced NFkappaB production at 1.5 to 5 uM incubated for 16 hrs by quanti-blue SEAP assay. It is filed as cell-based. The method, boiled down: (§1)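 Selectivity panel in stably transfected HEK 293-Blue cells, each overexpressing one human TLR with an inducible SEAP reporter. Agonists: Pam3CSK4 (TLR1/2), Pam2CSK4 (TLR2/6), poly(I:C) (TLR3), LPS (TLR4), R848 (TLR7/8), ODN 2006 (TLR9). Cells were exposed to compound for 16 h. Activity = (raw − untreated)/(ligand + solvent − untreated), with ligand + solvent set as 100%.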
Sequence of Toll-like receptor 3 (Homo sapiens) (O15455 whole entry): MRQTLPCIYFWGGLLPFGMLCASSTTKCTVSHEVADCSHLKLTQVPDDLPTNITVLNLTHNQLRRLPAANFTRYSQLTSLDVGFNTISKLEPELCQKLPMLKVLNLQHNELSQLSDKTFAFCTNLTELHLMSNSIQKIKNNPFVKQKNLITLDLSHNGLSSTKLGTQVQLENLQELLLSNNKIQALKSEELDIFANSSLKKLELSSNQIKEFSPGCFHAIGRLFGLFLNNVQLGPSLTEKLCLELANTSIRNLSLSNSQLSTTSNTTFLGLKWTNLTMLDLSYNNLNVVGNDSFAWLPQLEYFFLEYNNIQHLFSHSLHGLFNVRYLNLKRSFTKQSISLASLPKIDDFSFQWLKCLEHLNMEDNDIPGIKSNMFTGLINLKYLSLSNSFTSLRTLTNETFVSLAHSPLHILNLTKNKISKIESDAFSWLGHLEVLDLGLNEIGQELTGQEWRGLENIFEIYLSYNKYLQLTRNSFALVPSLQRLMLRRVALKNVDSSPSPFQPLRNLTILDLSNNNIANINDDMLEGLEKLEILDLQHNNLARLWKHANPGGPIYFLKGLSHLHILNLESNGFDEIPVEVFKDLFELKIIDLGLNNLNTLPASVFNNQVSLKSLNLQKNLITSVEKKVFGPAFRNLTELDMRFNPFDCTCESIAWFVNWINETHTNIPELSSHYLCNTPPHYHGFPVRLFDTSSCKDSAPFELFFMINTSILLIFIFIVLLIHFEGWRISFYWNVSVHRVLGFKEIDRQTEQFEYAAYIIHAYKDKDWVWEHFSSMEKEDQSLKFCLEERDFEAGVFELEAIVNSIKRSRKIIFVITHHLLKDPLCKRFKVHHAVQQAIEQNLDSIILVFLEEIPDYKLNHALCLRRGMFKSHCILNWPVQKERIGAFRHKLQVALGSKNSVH

Assay [2] addresses T1, Toll-like receptor 8 (Homo sapiens) (UniProt Q9NR97).
T1 sequence (whole entry): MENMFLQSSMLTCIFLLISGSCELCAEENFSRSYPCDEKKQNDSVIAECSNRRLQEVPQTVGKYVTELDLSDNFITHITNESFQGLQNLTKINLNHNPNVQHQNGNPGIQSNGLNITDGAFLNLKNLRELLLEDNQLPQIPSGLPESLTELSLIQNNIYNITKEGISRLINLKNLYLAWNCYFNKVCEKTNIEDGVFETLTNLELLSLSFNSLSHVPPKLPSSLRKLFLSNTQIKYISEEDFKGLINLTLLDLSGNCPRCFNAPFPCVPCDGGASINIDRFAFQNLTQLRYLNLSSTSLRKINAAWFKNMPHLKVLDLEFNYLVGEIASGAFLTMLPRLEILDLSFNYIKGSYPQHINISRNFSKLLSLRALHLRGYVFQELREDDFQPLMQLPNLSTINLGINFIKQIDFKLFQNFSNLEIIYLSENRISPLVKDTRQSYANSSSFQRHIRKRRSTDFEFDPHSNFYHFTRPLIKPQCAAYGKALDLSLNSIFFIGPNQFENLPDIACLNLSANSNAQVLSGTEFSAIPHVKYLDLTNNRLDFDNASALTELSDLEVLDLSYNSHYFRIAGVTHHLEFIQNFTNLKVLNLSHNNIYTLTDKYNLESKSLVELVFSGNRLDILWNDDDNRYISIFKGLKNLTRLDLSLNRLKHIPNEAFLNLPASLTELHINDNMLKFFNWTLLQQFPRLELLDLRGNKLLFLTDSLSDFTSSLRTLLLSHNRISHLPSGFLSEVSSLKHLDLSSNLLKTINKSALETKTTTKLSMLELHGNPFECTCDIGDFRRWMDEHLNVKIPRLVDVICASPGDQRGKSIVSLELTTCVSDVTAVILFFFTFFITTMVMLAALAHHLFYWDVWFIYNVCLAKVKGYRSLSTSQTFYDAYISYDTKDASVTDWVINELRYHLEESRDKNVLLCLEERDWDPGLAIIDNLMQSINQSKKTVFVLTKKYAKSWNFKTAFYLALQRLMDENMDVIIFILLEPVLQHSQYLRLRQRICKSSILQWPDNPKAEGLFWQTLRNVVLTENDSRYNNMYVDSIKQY
As to the kind of experiment: Inhibition of human TLR8 expressed in HEK293 cells assessed as reduction in R848-induced NFkappaB production incubated for 16 hrs by quanti-blue SEAP assay. It is filed as cell-based. The method, boiled down:
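HEK 293-Blue cells stably expressing hTLR7 or hTLR8 with an inducible SEAP reporter were incubated 16 h with compound under 1 µg/mL R848 stimulation. SEAP was read at 620 nm. Data were normalized to the R848 control, and IC50 was taken from concentration-response curves. […] Mean ± s.d., n = 3 independent experiments.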

In assay [3] the target is Toll-like receptor 7 (Mus musculus) (UniProt P58681). As to the kind of experiment: Inhibition of endogenous mouse TLR7 in mouse RAW264.7 cells assessed as resiquimod-induced NO production at 1.25 uM incubated for 18 to 24 hrs.
Sequence of Toll-like receptor 7 (Mus musculus) (P58681 whole entry, looked up): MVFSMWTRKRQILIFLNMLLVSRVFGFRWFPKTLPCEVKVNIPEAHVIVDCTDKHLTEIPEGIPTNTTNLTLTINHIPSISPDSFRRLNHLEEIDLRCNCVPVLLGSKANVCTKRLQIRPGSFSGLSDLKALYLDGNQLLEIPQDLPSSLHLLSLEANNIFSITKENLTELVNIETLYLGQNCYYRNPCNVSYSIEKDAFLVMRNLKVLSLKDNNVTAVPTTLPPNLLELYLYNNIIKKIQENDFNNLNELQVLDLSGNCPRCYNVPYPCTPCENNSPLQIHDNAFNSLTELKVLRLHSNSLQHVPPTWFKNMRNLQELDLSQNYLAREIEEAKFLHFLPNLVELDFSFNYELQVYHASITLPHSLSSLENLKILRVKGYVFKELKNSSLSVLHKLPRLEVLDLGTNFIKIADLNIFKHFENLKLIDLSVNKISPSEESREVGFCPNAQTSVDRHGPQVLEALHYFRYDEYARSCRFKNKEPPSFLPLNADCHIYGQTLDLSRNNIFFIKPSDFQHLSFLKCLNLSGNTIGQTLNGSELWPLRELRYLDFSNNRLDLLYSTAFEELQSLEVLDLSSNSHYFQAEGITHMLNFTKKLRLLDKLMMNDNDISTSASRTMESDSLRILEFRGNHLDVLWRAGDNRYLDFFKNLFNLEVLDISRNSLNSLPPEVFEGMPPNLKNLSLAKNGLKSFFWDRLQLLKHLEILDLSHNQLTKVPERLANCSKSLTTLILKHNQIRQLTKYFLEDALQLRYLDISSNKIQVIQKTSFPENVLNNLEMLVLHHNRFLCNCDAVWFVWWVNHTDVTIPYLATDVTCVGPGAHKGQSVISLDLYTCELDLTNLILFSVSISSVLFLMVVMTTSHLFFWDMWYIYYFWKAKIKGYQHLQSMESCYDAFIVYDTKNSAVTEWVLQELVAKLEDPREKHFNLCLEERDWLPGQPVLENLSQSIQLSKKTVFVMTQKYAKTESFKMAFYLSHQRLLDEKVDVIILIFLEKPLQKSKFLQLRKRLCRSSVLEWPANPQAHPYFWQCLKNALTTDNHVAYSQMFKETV
Assay [4] has the same target. As to the kind of experiment: Inhibition of endogenous mouse TLR7 in mouse RAW264.7 cells assessed as resiquimod-induced NO production at < 5 uM incubated for 18 to 24 hrs.
Assay [5] deals with T2, Toll-like receptor 7 (Homo sapiens) (UniProt Q9NYK1).
T2 sequence (whole entry): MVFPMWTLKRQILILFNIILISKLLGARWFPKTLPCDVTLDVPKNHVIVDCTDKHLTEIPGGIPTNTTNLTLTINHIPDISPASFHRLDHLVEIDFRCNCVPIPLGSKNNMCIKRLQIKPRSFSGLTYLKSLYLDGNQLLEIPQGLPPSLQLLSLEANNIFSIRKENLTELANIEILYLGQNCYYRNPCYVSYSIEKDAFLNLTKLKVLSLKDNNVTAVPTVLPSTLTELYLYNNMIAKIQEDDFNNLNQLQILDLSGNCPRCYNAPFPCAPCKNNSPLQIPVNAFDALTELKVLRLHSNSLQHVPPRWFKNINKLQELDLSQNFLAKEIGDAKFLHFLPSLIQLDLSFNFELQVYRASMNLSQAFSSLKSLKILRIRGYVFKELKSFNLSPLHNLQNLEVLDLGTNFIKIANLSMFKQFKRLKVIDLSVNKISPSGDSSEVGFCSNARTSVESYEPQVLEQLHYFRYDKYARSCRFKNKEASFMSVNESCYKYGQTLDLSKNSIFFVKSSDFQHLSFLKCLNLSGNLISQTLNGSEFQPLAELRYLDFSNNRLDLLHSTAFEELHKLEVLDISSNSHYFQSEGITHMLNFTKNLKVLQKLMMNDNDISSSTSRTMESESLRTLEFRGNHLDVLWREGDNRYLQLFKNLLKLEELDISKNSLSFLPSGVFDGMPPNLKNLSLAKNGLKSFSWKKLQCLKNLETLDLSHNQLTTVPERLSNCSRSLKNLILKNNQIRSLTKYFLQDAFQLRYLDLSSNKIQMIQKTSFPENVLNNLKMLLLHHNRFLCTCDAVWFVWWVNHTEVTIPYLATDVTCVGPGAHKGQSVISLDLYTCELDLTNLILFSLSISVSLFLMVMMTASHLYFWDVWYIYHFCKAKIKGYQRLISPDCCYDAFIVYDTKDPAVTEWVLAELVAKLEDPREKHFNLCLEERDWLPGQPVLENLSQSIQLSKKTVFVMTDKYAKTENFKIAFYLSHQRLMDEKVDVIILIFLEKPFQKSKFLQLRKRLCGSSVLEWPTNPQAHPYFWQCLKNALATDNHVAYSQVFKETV
As to the kind of experiment: Inhibition of human TLR7 expressed in HEK293 cells assessed as reduction in resiquimod-induced NFkappaB production at 5 to 20 uM incubated for 16 hrs by quanti-blue SEAP assay. It is filed as cell-based. The essentials:
as §1

Assay [6] has as its system THP-1. As to the kind of experiment: Inhibition of IFN mediated immune response in human THP1 cells assessed as inhibition of G3-YSD-induced cGAS signalling pathway at 5 to 20 uM incubated for 16 hrs by luciferase assay. Type of assay: functional, cell-based. The method, boiled down:
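THP1-Dual monocytes carrying Lucia luciferase and SEAP reporters were stimulated with 3p-hpRNA (RIG-I agonist) or Y-form dsDNA G3-YSD (cGAS agonist), with or without compound. Secreted Lucia luciferase luminescence was measured as the type I IFN read-out. Mean ± s.d., n = 3 independent experiments.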

Activity calls are given as the source filed them. No cut-off for these calls is given here.

Regarding `O=C(Nc1ccc(Oc2cc(C(F)(F)F)cc(C(F)(F)F)c2)cc1)c1c(F)cccc1Cl`, the inhibition result in assay [1] was “inactive”. Also, the inhibition result in assay [2] is “Dose-dependent effect”. Turning to `O=C(Nc1ccc(Oc2cc(C(F)(F)F)cc(C(F)(F)F)c2)cc1)c1c(F)cccc1I`, the inhibition result in assay [3] is “inactive”. With `O=[N+]([O-])c1c(I)cccc1Oc1ccc(-c2nnco2)cc1`, the inhibition entry in assay [4] is “inactive”. For `O=C(Nc1ccc(Oc2cncc(C(F)(F)F)c2)cc1)c1c(F)cccc1Cl`, the inhibition result in assay [5] and in assay [6] was “Active” throughout.

Values taken from ChEMBL document CHEMBL4354819, “Discovery of Novel Small Molecule Dual Inhibitors Targeting Toll-Like Receptors 7 and 8” (J Med Chem, 2019).
